One may read the EC50 as the concentration giving half of the maximal effect.

We go through one molecule from ChEMBL document CHEMBL4406851, “Design, synthesis and biological evaluation of cinnamic acid derivatives with synergetic neuroprotection and angiogenesis effect” (Eur J Med Chem, 2019).

In test [1] the test system is HBMEC-2. In words: Protection against H2O2-induced apoptosis in human HBMEC2 cells assessed as decrease in nuclear fragmentation preincubated for 24 hrs followed by H2O2 addition measured after 4 hrs by DAPI staining based inverted phase contrast microscopic analysis. The format is functional, cell-based. In short, it runs like this: (§1)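 Cells at 3.5×10^4 cells/mL in 24-well plates were pretreated 24 h with compound at three concentrations, then H2O2 (4.8 mM stock) for 4 h. After PBS washes, cells were fixed in 4% paraformaldehyde/70% cold ethanol for 10 min. Staining was 6% Giemsa or DAPI for 5 min in the dark. Random fields were photographed at 200× by microscope, alongside control and model groups.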

Test [2] is described as follows: Inhibition of H2O2-induced apoptosis in human HBMEC2 cells assessed as late apoptotic cells at 1.56 uM preincubated for 24 hrs followed by H2O2 addition measured after 4 hrs by Annexin V-FITC/propidium iodide staining based flow cytometry (reference value: 29.4 %). Further details: scale not given: the % may be the effect or the level left. It is filed as functional, HBMEC-2. In short, it runs like this:
(§2)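 Cells were seeded at 3.5×10^4 cells/mL in 6-well plates at 37 °C, 5% CO2. Compound was added at three concentrations for 24 h, then H2O2 (4.8 mM stock solution) to model and drug wells for 4 h. Cells were collected, washed in cold PBS and resuspended in annexin-binding buffer. Staining was annexin V-FITC 10 min, then PI 5 min, in the dark, followed by flow cytometry with quadrant gating.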
Background: In flow cytometry, cells or beads pass a laser one at a time.

Test [3] relates to SH-SY5Y. The experiment in a line: Inhibition of H2O2-induced apoptosis in human SH-SY5Y cells assessed as early apoptotic cells at 6.25 uM preincubated for 24 hrs followed by H2O2 addition measured after 4 hrs by Annexin V-FITC/propidium iodide staining based flow cytometry (reference value: 5.4 %). It is filed as functional. On the set-up: scale not given: the % may be the effect or the level left. In short, it runs like this:
as §2

Test [4] in a line: Inhibition of H2O2-induced apoptosis in human HBMEC2 cells assessed as late apoptotic cells at 6.25 uM preincubated for 24 hrs followed by H2O2 addition measured after 4 hrs by Annexin V-FITC/propidium iodide staining based flow cytometry (reference value: 29.4 %). The format is functional, HBMEC-2. On the set-up: scale not given: the % may be the effect or the level left. A digest of the protocol: as §2

Test [5] concerns SH-SY5Y. The experiment in a line: Inhibition of H2O2-induced apoptosis in human SH-SY5Y cells assessed as early apoptotic cells at 1.56 uM preincubated for 24 hrs followed by H2O2 addition measured after 4 hrs by Annexin V-FITC/propidium iodide staining based flow cytometry (reference value: 5.4 %). The format is functional. Further details: scale not given: the % may be the effect or the level left. A digest of the protocol: as §2

The test system of test [6] is SH-SY5Y. The experiment in a line: Inhibition of H2O2-induced apoptosis in human SH-SY5Y cells assessed as late apoptotic cells at 6.25 uM preincubated for 24 hrs followed by H2O2 addition measured after 4 hrs by Annexin V-FITC/propidium iodide staining based flow cytometry (reference value: 26.5 %). It is filed as functional. Further details: scale not given: the % may be the effect or the level left. In short, it runs like this:
as §2

Test [7] concerns SH-SY5Y. In words: Inhibition of H2O2-induced apoptosis in human SH-SY5Y cells assessed as normal cells at 6.25 uM preincubated for 24 hrs followed by H2O2 addition measured after 4 hrs by Annexin V-FITC/propidium iodide staining based flow cytometry (reference value: 67.2 %). It is filed as functional. On the set-up: scale not given: the % may be the effect or the level left. In short, it runs like this: as §2

The test system of test [8] is HBMEC-2. In words: Protection against H2O2-induced mitochondrial dysfunction in human HBMEC2 cells assessed as recovery of mitochondrial membrane potential at 1.56 to 6.25 uM preincubated for 24 hrs followed by H202 addition measured after 4 hrs by Rh123 staining based inverted light microscopic analysis. The format is functional, cell-based. In short, it runs like this:
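Cells in 96-well plates (3.5×10^4 cells/mL) were grown 24 h. They were pretreated 24 h with compound at three concentrations, then exposed to H2O2 (4.8 mM stock) for 4 h. Medium was removed and Rh123 added for 30 min at 37 °C. Cells were washed twice in cold PBS and examined immediately under an inverted microscope for green fluorescence.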

The nature of test [9]: Inhibition of H2O2-induced apoptosis in human HBMEC2 cells assessed as early apoptotic cells at 6.25 uM preincubated for 24 hrs followed by H2O2 addition measured after 4 hrs by Annexin V-FITC/propidium iodide staining based flow cytometry (reference value: 8.1 %). The format is functional, HBMEC-2. Further details: scale not given: the % may be the effect or the level left. In short, it runs like this: as §2

The subject of test [10] is SH-SY5Y. In words: Inhibition of H2O2-induced apoptosis in human SH-SY5Y cells assessed as normal cells at 3.13 uM preincubated for 24 hrs followed by H2O2 addition measured after 4 hrs by Annexin V-FITC/propidium iodide staining based flow cytometry (reference value: 67.2 %). It is filed as functional. On the set-up: scale not given: the % may be the effect or the level left. A digest of the protocol: as §2

Test [11] can be described thus: Neuroprotective activity against H2O2-induced cell damage in human HBMEC2 cells assessed as increase in cell viability preincubated for 24 hrs followed by H2O2 addition and measured after 4 hrs by MTT assay. The format is functional, cell-based. As to conditions: HBMEC-2. A digest of the protocol:
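Cells at 3.5×10^4 cells/mL in 96-well plates were grown 24 h (37 °C, 5% CO2). Test agent was added at five concentrations for 24 h, then H2O2 (4.8 mM stock) to model and drug wells. After PBS washes, MTT (5 mg/mL) was added for 4 h, formazan was dissolved in DMSO and OD was read at 550 nm. Proliferation rate = (drug − injury OD)/(control − injury OD). EC50 came from a formula using maximum concentration and summed, maximal and minimal rates.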
(In general: Tetrazolium dyes change colour on reduction, which living cells bring about.)

The subject of test [12] is SH-SY5Y. The experiment in a line: Inhibition of H2O2-induced apoptosis in human SH-SY5Y cells assessed as necrotic cells at 6.25 uM preincubated for 24 hrs followed by H2O2 addition measured after 4 hrs by Annexin V-FITC/propidium iodide staining based flow cytometry (reference value: 0.9 %). The format is functional. Further details: scale not given: the % may be the effect or the level left. In short, it runs like this: as §2

Test [13] can be described thus: Inhibition of H2O2-induced apoptosis in human HBMEC2 cells assessed as early apoptotic cells at 3.13 uM preincubated for 24 hrs followed by H2O2 addition measured after 4 hrs by Annexin V-FITC/propidium iodide staining based flow cytometry (reference value: 8.1 %). It is filed as functional, HBMEC-2. On the set-up: scale not given: the % may be the effect or the level left. In short, it runs like this: as §2

Test [14] has as its system SH-SY5Y. The experiment in a line: Protection against H2O2-induced apoptosis in human SH-SY5Y cells assessed as reduction in cell disruption at 1.56 to 6.25 uM preincubated for 24 hrs followed by H2O2 addition measured after 4 hrs by Giemsa staining based inverted phase contrast microscopic analysis. It is filed as functional. In short, it runs like this:
as §1

Test [15] concerns SH-SY5Y. In words: Inhibition of H2O2-induced apoptosis in human SH-SY5Y cells assessed as early apoptotic cells at 3.13 uM preincubated for 24 hrs followed by H2O2 addition measured after 4 hrs by Annexin V-FITC/propidium iodide staining based flow cytometry (reference value: 5.4 %). It is filed as functional. On the set-up: scale not given: the % may be the effect or the level left. In short, it runs like this:
as §2

A further test is filed under the species Gallus gallus. In words: Induction of angiogenesis in chicken embryo assessed as up regulation of VEGFR2 mRNA expression at 1 mg/ml by RT-PCR analysis. The format is functional, organism-based. In short, it runs like this: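 Total RNA came from chick embryos of the 1 mg/mL CAM group (Trizol extraction) and was reverse-transcribed with M-MLV. SYBR real-time PCR ran 40 cycles of 94 °C 15 s / 60 °C 35 s, then 72 °C 10 min. Expression was quantified relative to controls by the 2^-ΔΔCT method.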

In test [16] the test system is SH-SY5Y. The experiment in a line: Inhibition of H2O2-induced apoptosis in human SH-SY5Y cells assessed as late apoptotic cells at 3.13 uM preincubated for 24 hrs followed by H2O2 addition measured after 4 hrs by Annexin V-FITC/propidium iodide staining based flow cytometry (reference value: 26.5 %). It is filed as functional. On the set-up: scale not given: the % may be the effect or the level left. A digest of the protocol:
as §2

Test [17] is described as follows: Inhibition of H2O2-induced apoptosis in human HBMEC2 cells assessed as early apoptotic cells at 1.56 uM preincubated for 24 hrs followed by H2O2 addition measured after 4 hrs by Annexin V-FITC/propidium iodide staining based flow cytometry (reference value: 8.1 %). The format is functional, HBMEC-2. On the set-up: scale not given: the % may be the effect or the level left. In short, it runs like this:
as §2

Test [18] is described as follows: Inhibition of H2O2-induced apoptosis in human HBMEC2 cells assessed as late apoptotic cells at 3.13 uM preincubated for 24 hrs followed by H2O2 addition measured after 4 hrs by Annexin V-FITC/propidium iodide staining based flow cytometry (reference value: 29.4 %). It is filed as functional, HBMEC-2. On the set-up: scale not given: the % may be the effect or the level left. A digest of the protocol:
as §2

Calls of active or inactive are those of the source. No cut-off for these calls is given here.

For `COc1cc(CNC(=O)/C=C/c2cc(OC)c(OC)cc2OC)ccc1O`, the Activity result is “Dose-dependent effect” in the test on HBMEC-2 [1]; 19.3% in test [2]; 2.6% in the test on SH-SY5Y [3]; 10.2% in [4]; 4.3% in the test on SH-SY5Y [5]; 14% in the test with SH-SY5Y [6]. Besides, the Activity in the test on SH-SY5Y [7] came out at 82.3%; in test [9], 8.3%; with SH-SY5Y [10], 74.7%; in the test with SH-SY5Y [12] it was 1.1%; in [13], 8.9%; with SH-SY5Y [15], 4.2%. Further, the Activity came out at 21% in the test with SH-SY5Y [16], 9.1% in test [17] and 10.5% in test [18]. In addition, the result in the test with HBMEC-2 [8], in the test with SH-SY5Y [14] and in the test listed under Gallus gallus was Active. In addition, the EC50 in test [11] turned out to be 3.26 µM.
